Source: ChEMBL document CHEMBL1795296, “Synthesis, structural elucidation, DNA-PK inhibition, homology modelling and anti-platelet activity of morpholino-substituted-1,3-naphth-oxazines” (Bioorg Med Chem, 2011)

Experiments:
Platelet = test: Anti-platelet activity in human blood assessed as inhibition of collagen induced human platelet aggregation; type: functional, cell-based
Procedure, shortened: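 Collagen-triggered aggregation measured optically in a two-channel platelet aggregometer.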

[1] = biological target: T1, DNA-dependent protein kinase catalytic subunit (Homo sapiens, UniProt P78527); test: Inhibition of purified DNA-PK by ADP-Glo Kinase assay
T1 sequence (P78527 whole entry): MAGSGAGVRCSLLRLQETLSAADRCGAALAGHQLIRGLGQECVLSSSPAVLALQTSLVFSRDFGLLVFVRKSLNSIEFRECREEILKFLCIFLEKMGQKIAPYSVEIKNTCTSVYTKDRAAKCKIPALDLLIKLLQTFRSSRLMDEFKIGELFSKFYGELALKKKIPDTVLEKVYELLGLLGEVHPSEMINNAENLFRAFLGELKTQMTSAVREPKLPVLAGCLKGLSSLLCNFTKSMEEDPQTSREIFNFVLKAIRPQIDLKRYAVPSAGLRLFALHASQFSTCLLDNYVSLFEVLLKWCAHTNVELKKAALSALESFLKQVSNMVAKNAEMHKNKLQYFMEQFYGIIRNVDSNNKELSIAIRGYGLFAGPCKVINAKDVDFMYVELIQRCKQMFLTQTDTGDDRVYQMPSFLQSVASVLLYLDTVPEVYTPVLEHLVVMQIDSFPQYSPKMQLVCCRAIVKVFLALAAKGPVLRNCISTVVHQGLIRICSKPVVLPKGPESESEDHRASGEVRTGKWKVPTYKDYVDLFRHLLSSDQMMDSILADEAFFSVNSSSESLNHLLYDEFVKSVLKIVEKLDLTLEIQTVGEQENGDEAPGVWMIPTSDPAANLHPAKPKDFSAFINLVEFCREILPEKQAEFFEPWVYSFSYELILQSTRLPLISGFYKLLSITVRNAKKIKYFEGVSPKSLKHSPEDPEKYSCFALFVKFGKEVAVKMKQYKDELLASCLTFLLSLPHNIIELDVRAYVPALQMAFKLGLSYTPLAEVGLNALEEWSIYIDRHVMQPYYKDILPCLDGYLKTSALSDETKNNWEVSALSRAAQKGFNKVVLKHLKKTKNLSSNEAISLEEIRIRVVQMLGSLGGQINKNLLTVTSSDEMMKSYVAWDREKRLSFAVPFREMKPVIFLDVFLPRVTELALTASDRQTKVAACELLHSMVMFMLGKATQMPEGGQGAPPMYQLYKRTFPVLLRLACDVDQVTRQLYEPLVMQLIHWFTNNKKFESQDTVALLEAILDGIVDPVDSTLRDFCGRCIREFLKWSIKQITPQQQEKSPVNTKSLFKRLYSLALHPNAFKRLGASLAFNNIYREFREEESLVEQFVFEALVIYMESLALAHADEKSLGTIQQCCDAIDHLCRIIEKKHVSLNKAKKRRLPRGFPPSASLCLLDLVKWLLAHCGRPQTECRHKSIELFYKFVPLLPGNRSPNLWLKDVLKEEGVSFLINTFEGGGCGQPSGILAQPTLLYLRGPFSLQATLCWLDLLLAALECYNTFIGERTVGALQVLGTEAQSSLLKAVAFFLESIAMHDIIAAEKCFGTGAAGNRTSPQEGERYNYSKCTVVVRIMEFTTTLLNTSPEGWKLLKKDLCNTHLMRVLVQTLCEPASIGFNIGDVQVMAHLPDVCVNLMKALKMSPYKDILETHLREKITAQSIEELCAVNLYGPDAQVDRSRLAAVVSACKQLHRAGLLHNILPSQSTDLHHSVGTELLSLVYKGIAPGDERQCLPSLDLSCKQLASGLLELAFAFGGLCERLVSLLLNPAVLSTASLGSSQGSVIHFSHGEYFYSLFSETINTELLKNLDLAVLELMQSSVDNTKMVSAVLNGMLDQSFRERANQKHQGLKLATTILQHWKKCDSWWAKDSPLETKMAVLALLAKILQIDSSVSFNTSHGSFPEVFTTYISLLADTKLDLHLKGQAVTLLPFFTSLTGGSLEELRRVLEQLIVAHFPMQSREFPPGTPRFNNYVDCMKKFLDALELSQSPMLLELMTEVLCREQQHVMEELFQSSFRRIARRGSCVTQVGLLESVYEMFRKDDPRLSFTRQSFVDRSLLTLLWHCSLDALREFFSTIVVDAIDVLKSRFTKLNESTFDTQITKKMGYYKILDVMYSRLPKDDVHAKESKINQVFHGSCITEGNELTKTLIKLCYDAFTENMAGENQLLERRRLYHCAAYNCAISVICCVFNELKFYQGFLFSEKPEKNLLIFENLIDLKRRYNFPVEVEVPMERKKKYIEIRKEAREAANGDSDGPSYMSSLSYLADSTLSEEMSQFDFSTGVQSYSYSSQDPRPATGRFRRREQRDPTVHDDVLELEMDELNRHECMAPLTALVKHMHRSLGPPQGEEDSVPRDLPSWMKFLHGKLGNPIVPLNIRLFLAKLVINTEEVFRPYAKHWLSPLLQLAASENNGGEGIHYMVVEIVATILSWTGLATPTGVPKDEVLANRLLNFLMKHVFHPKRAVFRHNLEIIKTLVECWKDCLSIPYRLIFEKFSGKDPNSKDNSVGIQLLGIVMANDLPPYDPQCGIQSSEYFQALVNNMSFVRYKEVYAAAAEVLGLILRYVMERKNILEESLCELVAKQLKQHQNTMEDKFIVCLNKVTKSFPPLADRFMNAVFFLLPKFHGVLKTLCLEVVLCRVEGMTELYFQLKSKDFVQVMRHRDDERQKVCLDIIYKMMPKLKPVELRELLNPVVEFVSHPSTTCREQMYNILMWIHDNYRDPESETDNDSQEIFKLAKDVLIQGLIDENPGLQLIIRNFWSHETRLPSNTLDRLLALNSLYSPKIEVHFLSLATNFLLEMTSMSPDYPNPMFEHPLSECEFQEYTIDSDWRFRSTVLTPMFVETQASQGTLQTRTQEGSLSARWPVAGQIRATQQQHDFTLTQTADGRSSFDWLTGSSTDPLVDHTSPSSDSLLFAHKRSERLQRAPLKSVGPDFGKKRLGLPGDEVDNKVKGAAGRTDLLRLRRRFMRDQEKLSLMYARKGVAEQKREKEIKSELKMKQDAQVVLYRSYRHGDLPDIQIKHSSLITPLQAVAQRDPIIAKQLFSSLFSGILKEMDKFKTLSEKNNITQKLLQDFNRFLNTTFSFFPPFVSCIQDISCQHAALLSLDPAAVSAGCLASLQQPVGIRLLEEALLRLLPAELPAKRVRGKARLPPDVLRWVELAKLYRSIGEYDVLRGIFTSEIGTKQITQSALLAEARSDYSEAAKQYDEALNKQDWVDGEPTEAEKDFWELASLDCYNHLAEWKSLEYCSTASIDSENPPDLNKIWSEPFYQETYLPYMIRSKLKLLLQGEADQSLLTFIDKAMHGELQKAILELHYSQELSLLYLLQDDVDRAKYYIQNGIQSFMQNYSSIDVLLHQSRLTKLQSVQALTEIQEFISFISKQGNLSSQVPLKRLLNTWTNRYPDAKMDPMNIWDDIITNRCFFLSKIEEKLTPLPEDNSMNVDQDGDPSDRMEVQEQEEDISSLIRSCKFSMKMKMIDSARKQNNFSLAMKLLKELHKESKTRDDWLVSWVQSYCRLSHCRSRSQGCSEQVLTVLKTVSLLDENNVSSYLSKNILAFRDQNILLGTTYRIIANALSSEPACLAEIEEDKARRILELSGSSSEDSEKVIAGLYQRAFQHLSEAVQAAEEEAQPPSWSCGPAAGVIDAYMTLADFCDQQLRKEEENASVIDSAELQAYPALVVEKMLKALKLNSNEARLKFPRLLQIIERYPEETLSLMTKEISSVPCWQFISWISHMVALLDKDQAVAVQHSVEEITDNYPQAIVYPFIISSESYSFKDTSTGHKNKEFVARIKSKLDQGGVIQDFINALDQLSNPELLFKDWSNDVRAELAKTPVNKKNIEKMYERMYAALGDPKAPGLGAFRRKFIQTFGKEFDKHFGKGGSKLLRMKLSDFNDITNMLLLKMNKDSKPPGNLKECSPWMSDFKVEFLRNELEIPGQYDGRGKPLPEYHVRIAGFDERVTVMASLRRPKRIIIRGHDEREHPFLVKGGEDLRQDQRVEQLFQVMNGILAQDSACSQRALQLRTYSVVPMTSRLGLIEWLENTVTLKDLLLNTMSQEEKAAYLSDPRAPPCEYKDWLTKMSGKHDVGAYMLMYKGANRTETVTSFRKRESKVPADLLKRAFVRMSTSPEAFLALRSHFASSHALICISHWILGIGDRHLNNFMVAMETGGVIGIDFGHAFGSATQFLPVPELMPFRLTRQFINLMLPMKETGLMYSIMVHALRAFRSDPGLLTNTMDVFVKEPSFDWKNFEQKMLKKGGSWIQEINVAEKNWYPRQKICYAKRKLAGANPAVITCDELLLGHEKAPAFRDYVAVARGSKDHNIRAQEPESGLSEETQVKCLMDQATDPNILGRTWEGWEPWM
Procedure, shortened: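 Reaction used 5× buffer (250 mM Hepes, 500 mM KCl, 50 mM MgCl2, 1 mM EGTA, 0.5 mM EDTA, 5 mM DTT) diluted to 1×, with BSA and ATP (0.5 mM stock). Drug or water added; 30 °C, 5 min. ADP read by ADP-Glo luminescence; IC50 from curve fitting.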

[2] = biological target: T1, DNA-dependent protein kinase catalytic subunit; test: Inhibition of DNA-PK
Procedure, shortened: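 The buffer was 1× reaction buffer of Hepes, KCl, MgCl2, EGTA, EDTA and DTT, with drug or water added. Reactions ran 5 min at 30 °C. ADP formed was read by ADP-Glo luminescence, and IC50 was obtained by curve fitting.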

Row | SMILES | IC50 (Platelet) [µM] | IC50 [1] [nM] | IC50 [2] [nM]
1 | CN1CCN(CCOc2cccc3cc4c(=O)nc(N5CCOCC5)oc4cc23)CC1 | 100 | 3090 | 
2 | O=c1nc(N2CCOCC2)oc2cc3c(OCc4cccnc4)cccc3cc12 | 85 | 330 | 
3 | O=c1nc(N2CCOCC2)oc2c1cc(OCc1cccnc1)c1ccccc12 | 100 | 717 | 
4 | O=c1nc(N2CCOCC2)oc2ccc3ccccc3c12 | 450 | 720 | 
5 | O=c1nc(N2CCOCC2)oc2c1cc(OCc1ccccn1)c1ccccc12 | 100 | 2430 | 
6 | O=c1nc(N2CCOCC2)oc2c1ccc1ccccc12 | 280 | 420 | 
7 | O=c1nc(N2CCOCC2)oc2cc3ccc(OCc4ccccn4)cc3cc12 | 100 | 96 | 
8 | CN1CCN(CCOc2cc3c(=O)nc(N4CCOCC4)oc3c3ccccc23)CC1 | 100 | 760 | 
9 | O=c1nc(N2CCOCC2)oc2cc3c(OCc4ccccn4)cccc3cc12 | ≥ 100 | 930 | 
10 | O=c1nc(N2CCOCC2)oc2cc3ccc(OCc4cccnc4)cc3cc12 | 55 | 1700 | 
11 | O=c1nc(N2CCOCC2)oc2cc3ccccc3cc12 | 155 | 6500 | 
12 | CN1CCN(CCOc2ccc3cc4oc(N5CCOCC5)nc(=O)c4cc3c2)CC1 | 100 | 190 | 
13 | O=c1cc(N2CCOCC2)oc2c1ccc1ccccc12 |  |  | 300
